# Only some compounds are listed: those with a hit (about 1.4% of all), similar ones and a draw of the others.
# ARNT TACC3 PPI – disruptors of ARNT/TACC3 protein interaction, primary screen, biochemical, AlphaScreen, single concentration; Transforming acidic coiled-coil-containing protein 3 (Homo sapiens), Q9Y6A5; AlphaScreen His-ARNT PAS-B/GST-TACC3 binding, luminescence; TACC3 fragment carries E629A point mutation; inhibition, % at 9.99 µM; 390,000 compounds, 0.66% hits; AID 623870, 2012;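 active means mean inhibition of replicates at least 50% and at least half of replicates each reaching 50%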;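 further: 0% = complete ARNT plus TACC3 wells and 100% = ARNT alone without TACC3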
# CAL PDZ FP-1 – CAL PDZ peptide-binding inhibitors, primary screen, biochemical, fluorescence polarization, Cer-tagged CAL PDZ, HTS. inhibition, % at 20 µM. 330,000 compounds, 0.02% hits. purified CAL PDZ, TMR-peptide fluorescence polarization, 1 h;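 active means highest replicate inhibition of at least 40%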;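 further: plate controls were DMSO neutral control wells for no effect and unlabeled competitor peptide control wells for full effect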
#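 Material: tagged CAL PDZ protein CerCALP, purified; buffer or medium: sodium phosphate/NaCl buffer pH 7.4 with TCEP, IgG, Thesit; also added: fluorescent TMR peptide probe; schedule: 1 h incubation at room temperature before polarization reading; technique: fluorescence polarization from S- and P-plane intensities, G-factor corrected; control set: unlabelled peptide and DMSO controls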
# CAL PDZ FP-2 – untagged CAL PDZ binding inhibitors, primary screen, biochemical, fluorescence polarization, HTS. Golgi-associated PDZ and coiled-coil motif-containing protein (Homo sapiens), Q9HD26. purified CAL PDZ, TMR-peptide fluorescence polarization, 1 h. inhibition, % at 24.9 µM. 300,000 compounds, 0.92% hits;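 active means mean inhibition of at least 30% with at least half of replicates also reaching 30%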;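 further: 0% = DMSO neutral control and 100% = excess unlabeled competitor peptide PRC23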
# Dyrk1A ADPGlo – rat Dyrk1A kinase inhibitors, primary screen, biochemical, single point, plate reader; Dual specificity tyrosine-phosphorylation-regulated kinase 1A (Rattus norvegicus), Q63470; ADP-Glo luminescence, NFATc1 peptide; inhibition, % at 12.5 µM; 310,000 compounds, 0.43% hits; AID 504441, 2011; in the data active means inhibition above about 50%;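 further: plate controls were vehicle with enzyme for no effect and no enzyme for full effect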
# ARNT Alpha ctr – AlphaScreen signal interference compounds, dose response, artefact control for ARNT-TACC3 interaction inhibitor project, biochemical, luminescence, cherry-pick. His-ARNT PASB-GST AlphaScreen artifact counter-screen. AC50, µM (highest dose often 68 µM), inactives show at the highest dose activity change, negative = signal decrease. shares compounds with ARNT TACC3 PPI. 1,200 compounds, 50% hits;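 active means every separate test run was called active for a drop in luminescence, with AC50 within twice the top valid dose, actives reach about 71 µM in these data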
# Starred values were filed as active, the others as inactive; . = no result shown; + = active, no number; [ ] = dose if it differs, or a comment.
SMILES,ARNT TACC3 PPI,CAL PDZ FP-1,CAL PDZ FP-2,Dyrk1A ADPGlo,ARNT Alpha ctr
COc1ccc(C2=C(C)CC(C)(C)NC2=O)cc1OC,+,-0.3,-1.3,-3.2,5.0%
COc1ccc(Cc2nnc(N/N=C(\C)c3ccccc3)[nH]c2=O)cc1OC,47.3*,-0.5,-1.2,0.7,-14.1%
O=c1cc(C(F)(F)F)nc(-n2[nH]c3c(c2=O)CCCC3)[nH]1,56.2*,.,-0.8,2.9,-23.1%
O=c1[nH]cnc2c1C(c1ccccc1[N+](=O)[O-])c1c(nc[nH]c1=O)O2,50.0*,-0.9,-2.4,-2.9,-34.7%
O=C(NC(=S)NCCN1CCOCC1)c1ccc(F)cc1,-1.9,-2.2,-1.9,4.2,.
CCCCCOc1ccc(NC(=O)CSc2cccc3cccnc23)cc1,58.0*,-0.3,-4.8,5.1,63.4µM*
NC(=O)CC(NC(=O)c1ccccc1)c1ccc(NCCOc2ccccc2)c([N+](=O)[O-])c1 (configuration not stated),5.2,0.6,-1.4,5.1,.
CCN(C(=O)COc1ccccc1C(=O)NCc1ccccc1)C1CCS(=O)(=O)C1 (configuration not stated),-4.1,1.1,4.9,.,.
COc1ccc(-c2coc3cc(O)ccc3c2=O)cc1,-1.2,0.1,-3.0,5.5,.
Cc1ccc(/C=N/NC(=S)N2CCOCC2)cc1,45.4*,0.2,-5.0,-1.8,-31.0%
Cc1nc2ncccn2c1-c1csc(Nc2ccc(N(C)C)cc2)n1,18.4,-0.5,5.0,14.5,.
CO[C@@H]1CN(C)C(=O)c2cc(NC(=O)c3ccccc3)ccc2OC[C@H](C)N(C(=O)C2CC2)C[C@@H]1C,2.3,.,.,.,.
COc1ccc(OC)c(-n2nnnc2SCC(=O)Nc2ccccc2OC)c1,+,-0.5,.,-9.4,-15.0%
CCOC(=O)CSc1cccc2cccnc12,56.6*,-1.7,-1.1,4.4,9.31µM*
Oc1c(C(c2ccc(Cl)cc2)N2CCCC2)cc(Cl)c2cccnc12 (configuration not stated),55.2*,-0.3,-2.0,-6.2,6.49µM*
O=C(NCCc1ccncc1)[C@@H]1[C@@H](CO)[C@@H]2Cn3c(ccc(C4=CCCCC4)c3=O)[C@H]1N2CC1CC1,5.1,.,.,.,.
O=C(CSc1cccc2cccnc12)Nc1ccc(S(=O)(=O)N2CCOCC2)cc1,74.2*,-1.1,-1.3,2.0,32.9µM*
O=C(O)CSc1cc(NS(=O)(=O)c2cccc([N+](=O)[O-])c2)c2ccccc2c1O,61.4*,27.8,13.2,9.8,-10.6%
Cc1cc(C(=O)Nc2cccc3c2O[C@@H](CN(C)C(=O)Nc2ccc4c(c2)OCO4)[C@@H](C)CN([C@H](C)CO)C3=O)n(C)n1,-4.7,.,.,.,.
COc1cccc(/C=N/NC(=O)COc2cccc3cccnc23)c1O,3.4,-2.2,.,-3.0,.
C[C@H](NC(=O)C[C@H]1CC[C@H](NC(=O)C2CCOCC2)[C@H](CO)O1)c1ccccc1,-13.0,.,.,.,.
S=C(Nc1ccccc1)N1CCN(c2ccccc2)CC1,4.6,-0.7,.,.,.
COc1cccc(/C=N/Nc2ccnc(=O)[nH]2)c1O,56.7*,.,5.4,2.7,59.6µM*
CN(C)C(=O)[C@]1(CCS(=O)(=O)c2ccccc2)N=C(c2ccc(OCCCO)cc2)O[C@@H]1c1ccccc1,0.2,.,.,.,.
CCCN1C[C@@H](C)[C@H](OC)CN(C)C(=O)c2ccc(NC(=O)c3ccccc3)cc2OC[C@@H]1C,-2.3,.,.,.,.
SMILES,ARNT TACC3 PPI,CAL PDZ FP-1,CAL PDZ FP-2,Dyrk1A ADPGlo,ARNT Alpha ctr
CC(=O)Nc1nnc(-c2ccco2)o1,8.7,-0.2,-5.4,.,.
CCCNC(=O)C[C@@H]1CC[C@H]2[C@@H](COc3ccc(NC(=O)c4cccc(C(F)(F)F)c4)cc3C(=O)N2C)O1,-6.2,.,.,.,.
COc1ccc(NC(=O)N[C@H]2CC[C@@H](CCn3cc(-c4ccccn4)nn3)O[C@H]2CO)cc1,65.4*,.,.,.,40.4µM*
CC(C)(C)S(=O)N1Cc2cc(C(=O)O)nc(-c3cccc(-c4cccc(F)c4)c3)c2[C@H]1CCO (some centres not stated),1.2,.,.,.,.
COCc1cc(CN2CCN(C)CC2)c(O)c2ncccc12,66.6*,-0.2,-1.4,-11.0,10.1µM*
Cc1c(NC(=O)CSc2ccccc2F)c(=O)n(-c2ccccc2)n1C,-5.0,-0.6,-1.9,3.1,.
Nc1nc(C(F)(F)F)cc(=O)[nH]1,0.1,-0.3,.,7.4,.
CN1CCN(C(c2ccccn2)c2cc(Cl)c3cccnc3c2O)CC1 (configuration not stated),51.7*,-0.5,13.8,-0.3,21.3µM*
C[C@@H](NC(=O)[C@H]1[C@H](CO)[C@H]2Cn3c(ccc(-c4ccccc4F)c3=O)[C@@H]1N2C)c1ccccc1,30.5,.,.,.,.
O=C(Oc1c(CN2CCOCC2)cc(Cl)c2cccnc12)c1ccccc1Br,62.8*,0.2,4.2,-4.0,33µM*
CO[C@H]1CN(C)C(=O)c2cc(NC(=O)NC3CCCCC3)ccc2OC[C@H](C)N(CC2CC2)C[C@@H]1C,57.0*,.,.,.,-2.6%[42 µM]
CCOc1ccccc1Nc1nc(N)nc(CN(C)C2CCCCC2)n1,62.7*,.,-3.6,-0.4,-16.4%
CNC(=O)CN1C(=O)c2cccc3cccc1c23,-4.1,.,-1.3,4.2,.
CCN(CC)c1ccc(/C=N/NC(=O)c2ccc3nc[nH]c3c2)c(O)c1,54.8*,2.1,-0.4,13.4,40.5µM*
CCCNC(=O)C[C@H]1CC[C@H]2[C@@H](COc3ccc(NC(=O)NCC)cc3C(=O)N2C)O1,5.4,.,.,.,.
COc1ccc(CN2CC(=O)N(c3ccccc3OC)C2=S)cc1OC,.,-1.4,-4.2,3.2,.
CCN(CC)C(=O)COc1coc(CN2CCN(c3ccc(F)cc3)CC2)cc1=O,-4.7,-0.9,-4.0,-5.7,.
C[C@H]1CN([C@@H](C)CO)C(=O)Cc2cc(NC(=O)Nc3cccc4ccccc34)ccc2O[C@@H]1CN(C)Cc1ccc(Oc2ccccc2)cc1,61.2*,.,.,.,34.2µM*
O=S(=O)(N[C@H]1CC[C@H](CCn2cc(-c3ccccn3)nn2)O[C@H]1CO)c1cccc(F)c1,67.0*,.,.,.,43.2µM*
CCCNC(=O)C[C@@H]1CC[C@H]2[C@H](COc3ccc(NC(=O)C4CCCC4)cc3C(=O)N2C)O1,6.5,.,.,.,.
C[C@@H]1CN([C@@H](C)CO)C(=O)c2cc(NS(=O)(=O)c3cccs3)ccc2O[C@H]1CN(C)S(=O)(=O)c1ccc(Cl)cc1,-3.3,.,.,.,.
CCn1c(Cc2ccccc2)nnc1SCC(=O)Nc1ccc(N)cc1,57.2*,0.2,-1.0,2.1,-10.2%

# Assay outcomes deposited in PubChem by Broad Institute.
